ChEMBL document CHEMBL1139237, “Identification of inhibitors of N5-carboxyaminoimidazole ribonucleotide synthetase by high-throughput screening” (Bioorg Med Chem, 2009)
The source made the active and inactive calls. No cut-off for these calls is given here.

Tests used:
[1] = Chemical stability in aqueous solution assessed as compound decomposition after 30 mins; format: physicochemical; conditions: buffer, 0.5 h
[2] = Inhibition of Escherichia coli N5-CAIR synthetase by phosphate assay
Outline: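 E. coli enzyme in 50 mM HEPES pH 7.5, 20 mM KCl, 6.0 mM MgCl2, 100 μM ATP, diluted saturated NaHCO3. Compound at eight concentrations, 0.78–100 μM, with 50 μM AIR added, run 5 min at room temperature. Quenched with malachite green reagent, A600 read after at least 15 min. IC50 taken from Hill fit between enzyme + AIR and no-AIR controls.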

[3] = Inhibition of Escherichia coli N5-CAIR synthetase using variable amounts of 5-aminoimidazole ribonucleotide or ATP by ATPase assay
Outline: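 E. coli enzyme (168 ng) in 1 mL cuvette, 50 mM HEPES pH 7.5, 20 mM KCl, 6.0 mM MgCl2, 1.0 mM NaHCO3, PK/LDH coupling (0.2 mM NADH, 2.0 mM PEP, 4 U PK, 17 U LDH). Preincubated with ATP 3 min at 37 °C. ATP fixed 1.1 mM with AIR 5–250 μM, or AIR fixed 100 μM with ATP 5–250 μM. Start with AIR plus inhibitor (0–50 μM); A340 read at 37 °C.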

[4] = Inhibition of Escherichia coli N5-CAIR synthetase using variable amount of ATP and fixed aminoimidazole ribonucleotide by ATPase assay
Outline: (§1)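 PK/LDH-coupled assay at 37 °C in HEPES pH 7.5, KCl, MgCl2, 0.2 mM NADH, 2.0 mM PEP, 1.0 mM NaHCO3. AIR fixed at 100 μM and ATP varied 5–250 μM. Inhibitor at 0–50 μM added with AIR to start the reaction. NADH loss followed at 340 nm, initial velocity over the first 2 min. Mode from Lineweaver-Burk plots, Ki from slope replots.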

[5] = target: T1, Bifunctional phosphoribosylaminoimidazole carboxylase/phosphoribosylaminoimidazole succinocarboxamide synthetase (Homo sapiens) (UniProt P22234); assay: Inhibition of human AIR carboxylase: SAICAR synthetase at 200 uM by coupled assay
T1 sequence (whole entry): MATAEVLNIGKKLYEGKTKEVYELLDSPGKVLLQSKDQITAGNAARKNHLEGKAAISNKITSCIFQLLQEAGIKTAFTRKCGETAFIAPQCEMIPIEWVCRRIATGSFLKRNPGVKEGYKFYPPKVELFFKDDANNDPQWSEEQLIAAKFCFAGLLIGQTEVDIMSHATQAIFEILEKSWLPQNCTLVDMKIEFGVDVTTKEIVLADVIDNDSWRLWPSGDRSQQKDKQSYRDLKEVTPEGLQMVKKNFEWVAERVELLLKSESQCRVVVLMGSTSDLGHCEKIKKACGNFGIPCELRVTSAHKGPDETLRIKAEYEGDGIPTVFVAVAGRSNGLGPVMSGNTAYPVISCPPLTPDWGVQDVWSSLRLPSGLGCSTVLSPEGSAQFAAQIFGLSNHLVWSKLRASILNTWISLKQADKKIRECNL
Outline: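 Human bifunctional AIR carboxylase:SAICAR synthetase (>95% pure by SDS-PAGE); both activities measured together by coupled assay, as described for the chicken enzyme; compounds at 200 μM.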

[6] = Inhibition of Escherichia coli N5-CAIR synthetase using variable amount of aminoimidazole ribonucleotide and fixed ATP by ATPase assay
Outline: as §1, with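 “NaHCO3. ATP” for “NaHCO3. AIR”, “at 1.1 mM” for “at 100 μM”, “and AIR” for “and ATP”, “loss read” for “loss followed”, “initial rate” for “initial velocity”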

[7] = Chemical stability in aqueous solution assessed as compound decomposition after 45 mins; format: physicochemical; conditions: buffer, 0.75 h

SMILES | IC50 [2] [µM] | also measured
Cc1nonc1NC1(O)C(=O)c2ccccc2C1=O | 2.3 | Stability [1]: Unstable; Ki [3]: Not Active
CCN(CC)C(=O)CN1C(=O)C(=O)c2ccccc21 | 10.5 | Ki [4]: 40 µM; Activity [5]: inactive; Ki [6]: 29 µM
CCOC(=O)c1noc(C)c1-c1csc(CS(=O)(=O)c2ccc(Cl)cc2)n1 | 10 | Ki [4]: 43 µM; Activity [5]: inactive; Ki [6]: 62 µM
O=C(NC1(O)C(=O)c2ccccc2C1=O)c1cccc2c1-c1ccccc1C2=O | 8.7 | 
O=C1C(=O)N(CN2CCOCC2)c2ccc(Br)cc21 | 23 | 
Cc1nc(NC2(O)C(=O)c3ccccc3C2=O)cs1 | 5.6 | Stability [7]: Unstable; Ki [3]: Not Active
O=C1C(=O)N(CN2CCN(CN3C(=O)C(=O)c4ccccc43)C2)c2ccccc21 | 69 | 
COc1cc(C(F)(F)F)c(C(=O)NC2(O)C(=O)c3ccccc3C2=O)cn1 | 17 | 
Cc1cc2nc3c(=O)[nH]c(=O)nc-3n(C[C@H](O)[C@H](O)[C@H](O)CO)c2cc1C | 20 | Ki [4]: 122 µM; Activity [5]: inactive; Ki [6]: 81 µM
CCOC(=O)C1CCN(CN2C(=O)C(=O)c3ccccc32)CC1 | 22 | 
Cc1cc(NC2(O)C(=O)c3ccccc3C2=O)n(C)n1 | 7.8 | 
O=C1Nc2ccc(OC(F)(F)F)cc2C1=O | 19 | 
COc1cscc1C(=O)NC1(O)C(=O)c2ccccc2C1=O | 17 | 
CN1CCN(CN2C(=O)C(=O)c3ccccc32)CC1 | 37 | 
